Read-outs that look alike come from different tables or passages of the source.
Experiments:
[1] = test system: BRCA1(BRCT) (six his-tagged, amino acids 1646–1859); settings: cited from earlier work; for ΔGexp (binding free energy): Table 1; for ΔG (Exp): Table 2, brackets = error of the mean
[2] = test system: BRCA1(BRCT) (six his-tagged, amino acids 1646–1859); experiment: Isothermal titration calorimetry; type: binding
In short: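 His6-BRCA1 BRCT (aa 1646–1859) was expressed in E. coli BL21(DE3) RIL (1 mM IPTG), Ni-affinity purified, and dialysed into 50 mM KH2PO4 pH 7.2. Peptides were quantified by amino acid analysis, freeze-dried and redissolved in the same buffer. At 25°C, 100–900 µM peptide was titrated into 10–30 µM protein: 3 µL, then 29 × 10 µL, 3 min apart, 307 rpm. Peptide-into-buffer heats were subtracted and the data integrated.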

[3] = isothermal calorimetric data, ref [9]

| Substance | ΔGexp (binding free energy) ([1]; T1–T4, ref [9]) | ΔG (Exp) ([1]; ref [9]) | also measured |
| --- | --- | --- | --- |
| Ac-EPTF-CONH2 [Peptide T4] | No binding | no binding | binding to BRCA1(BRCT) found experimentally ([1]; in words, ref [9]): does not bind |
| Ac-pSATF-CONH2 [Peptide T2] | -6.7 kcal/mol | −6.7 (0.3) kcal/mol | – |
| Ac-pSPTF-CONH2 [Peptide T1] | -7.5 kcal/mol | −7.5 (0.2) kcal/mol | – |
| Ac-Nap-pSPTF-CONH2 [Peptide P7] | – | – | ΔΔG, increase in binding affinity compared to T1 ([2]; P7 vs T1, ITC): 0.3 kcal/mol; ΔG (Exp) ([2]; Table 2, brackets = error of the mean, ITC, 25°C, 50 mM KH2PO4 pH = 7.2): −7.8 (0.1) kcal/mol |
| Ac-pSPVF-CONH2 [Peptide T5] | – | – | ΔGexp (binding free energy) ([1]; T5, ref [18]): -7.8 kcal/mol; ΔG (Exp) ([1]; ref [18]): −7.8 (0.1) kcal/mol; enhancement of binding by Val mutation (vs T1) [1, 3]: 0.3 kcal/mol; binding affinity compared with T1 (in words) ([1]; isothermal calorimetric study, ref [18]): practically the same binding affinity |
| Ac-pSPAF-CONH2 [Peptide T3] | -5.9 kcal/mol | −5.9 (0.2) kcal/mol | loss in binding affinity caused by Thr→Ala mutation (vs T1) [1, 3]: 1.6 kcal/mol |
